In assay [1] the test system is NCI-H2228. As to the kind of experiment: Induction of apoptosis in human NCI-H2228 cells assessed as late apoptotic cells at 5 nM measured after 24 hrs by Annexin V-FITC/PI staining based flow cytometry assay (reference value: 2.02%). The assay is classed as functional. The method in brief: (§1)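 After 24 h or 48 h exposure (5, 25, 50 nM; DMSO 0.01% control), NCI-H2228 cells were harvested, double-stained with Annexin V-FITC and PI and run on flow cytometry. Stage percentages quantified by software; three experiments, representative shown.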
(A flow cytometer gives signals particle by particle.)

The subject of assay [2] is NCI-H2228. Nature of the assay: Induction of apoptosis in human NCI-H2228 cells assessed as late apoptotic cells at 5 nM measured after 48 hrs by Annexin V-FITC/PI staining based flow cytometry assay (reference value: 0.23%). The format is functional. In a few lines:
as §1

Assay [3] deals with NCI-H2228. Nature of the assay: Induction of apoptosis in human NCI-H2228 cells assessed as necrotic cells at 5 nM measured after 48 hrs by Annexin V-FITC/PI staining based flow cytometry assay (reference value: 2.88%). The format is functional. The method in brief:
as §1

Assay [4] relates to NCI-H2228. Nature of the assay: Induction of apoptosis in human NCI-H2228 cells assessed as necrotic cells at 25 nM measured after 48 hrs by Annexin V-FITC/PI staining based flow cytometry assay (reference value: 2.88%). The assay is classed as functional. The method in brief: as §1
Assay [5] relates to NCI-H2228. Nature of the assay: Induction of apoptosis in human NCI-H2228 cells assessed as necrotic cells at 50 nM measured after 24 hrs by Annexin V-FITC/PI staining based flow cytometry assay (reference value: 0.21%). The format is functional. The method in brief: as §1
For assay [6], the system named is NCI-H2228. Nature of the assay: Induction of apoptosis in human NCI-H2228 cells assessed as nuclear fragmentation at 5 to 50 nM measured after 48 hrs by Hoechst 33342 staining based flourescence microscopy method. The format is functional, cell-based. As to conditions: dose 5-50 nM. In a few lines:
(§2)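 Nuclear morphology: NCI-H2228 cells treated 48 h at 5, 25 and 50 nM, stained with Hoechst 33342, imaged on an inverted fluorescence microscope. Performed three times, representative images shown.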

Assay [7] concerns NCI-H2228. Nature of the assay: Induction of apoptosis in human NCI-H2228 cells assessed as viable cells at 5 nM measured after 24 hrs by Annexin V-FITC.PI staining based flow cytometry assay (reference value: 95.6%). The format is functional. As to conditions: read-out: Activity. In a few lines:
as §1

In the next assay the test system is BaF3. Nature of the assay: Antiproliferative activity against mouse BaF3 cells overexpressing ALK assessed as inhibition of cell proliferation measured by CCK8 assay. The format is functional, cell-based. The method in brief:
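Cell proliferation inhibition; IC50 given as mean ± SD of three independent experiments.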
For orientation: Formazan colour is commonly taken as a measure of viable cells.

For assay [8], the system named is NCI-H2228. Nature of the assay: Induction of apoptosis in human NCI-H2228 cells assessed as nuclear pyknosis at 5 to 50 nM measured after 48 hrs by Hoechst 33342 staining based flourescence microscopy method. The assay is classed as functional, cell-based. The following applies: dose 5-50 nM. In a few lines:
as §2

Assay [9] concerns NCI-H2228. Nature of the assay: Cell cycle arrest in human NCI-H2228 cells assessed as accumulation of cells in G2/M phase at 20 nM measured after 48 hrs by PI staining based flow cytometry method (reference value: 2.23%). The assay is classed as functional. The method in brief: (§3)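 NCI-H2228 cells exposed to 20 nM for 0, 12, 24 or 48 h, stained with PI and analysed by flow cytometry for G0/G1, S and G2/M fractions. Phase percentages quantified by analysis software; three independent experiments, representative run shown.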

The subject of assay [10] is NCI-H2228. As to the kind of experiment: Induction of apoptosis in human NCI-H2228 cells assessed as necrotic cells at 25 nM measured after 24 hrs by Annexin V-FITC/PI staining based flow cytometry assay (reference value: 0.21%). The assay is classed as functional. In a few lines:
as §1

Assay [11] has as its system NCI-H2228. As to the kind of experiment: Induction of apoptosis in human NCI-H2228 cells assessed as induction of mitochondrial membrane potential collapse at 5 to 50 nM measured after 24 hrs by JC-1 probe based flourescence microscopy. The assay is classed as functional, cell-based. As to conditions: dose 5-50 nM. In a few lines: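 JC-1 read of mitochondrial membrane potential: NCI-H2228 cells given 5, 25 or 50 nM, or DMSO 0.01%, for 24 h, then probe-loaded 30 min and viewed by fluorescence microscopy for red aggregate versus green monomer signal. Three experiments.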

In assay [12] the test system is NCI-H2228. Nature of the assay: Cell cycle arrest in human NCI-H2228 cells assessed as accumulation of cells in G2/M phase at 20 nM measured after 24 hrs by PI staining based flow cytometry method (reference value: 2.23%). The format is functional. The method in brief: as §3

Activity calls are given as the source filed them. The calls are words filed in the database; no cut-off is given here.

The term IC50 denotes the concentration that gives 50% inhibition. Consider `CCC(=O)Nc1cc(Nc2ncc(Cl)c(Nc3ccc(F)cc3[S+]([O-])CC)n2)c(OC)cc1N1CCN(C)CC1` (stereo not drawn), for which the Activity with NCI-H2228 [1] turned out to be 7.02%; in the assay with NCI-H2228 [2] it was 14.1%; in the assay with NCI-H2228 [3], 0.69%; with NCI-H2228 [4], 0.22%; with NCI-H2228 [5] it was 0.47%; with NCI-H2228 [9] it was 3.41%. The Activity in the assay with NCI-H2228 [10] turned out to be 0.17%; in the assay on NCI-H2228 [12], 7.16%. In addition, the result in the assay on NCI-H2228 [6], in the assay on NCI-H2228 [8] and in the assay with NCI-H2228 [11] was Active. Further, the viability at 0.005 µM in the assay with NCI-H2228 [7] turned out to be 83.2%. The IC50 in the assay with BaF3 is 8.11 nM.

Values taken from ChEMBL document CHEMBL4823286, “Synthesis and evaluation of novel 2,4-diaminopyrimidines bearing a sulfoxide moiety as anaplastic lymphoma kinase (ALK) inhibition agents” (Bioorg Med Chem Lett, 2021).
